# Source: PubChem (The Scripps Research Institute Molecular Screening Center)
# SIAE primary = human SIAE inhibitors, primary screen, biochemical, fluorescence polarization, FP-Rh probe, 1536-well HTS. Sialate O-acetylesterase (Homo sapiens), Q9HAT2. SIAE FP-Rh probe binding. inhibition, % at 9.66 µM. hit rate 0.69% among 370,000;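 active means inhibition above a cutoff: mean of compounds within the control limits plus 3 SD of those, cut at about 17% in these data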
# HTRA1 inhibitor = HTRA1 serine protease inhibitors, primary screen, biochemical, fluorescence polarization, HTS. Q92743. inhibition, % at 5.96 µM. hit rate 0.5% among 340,000. recombinant HTRA1, FP-rhodamine activity-based probe; in the data active means inhibition above about 36%
# ABHD4 inh = ABHD4 inhibitors, primary screen, biochemical, fluorescence polarization, mouse; (Lyso)-N-acylphosphatidylethanolamine lipase (Mus musculus), Q8VD66; purified mABHD4, FP-Rh probe fluorescence polarization; inhibition, % at 8.92 µM; hit rate 0.54% among 370,000;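 active means inhibition exceeding the mean over every tested compound plus 3 SD, cut at about 30% in these data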
#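 Assay system: wild-type mouse ABHD4 protein; compound: single nominal dose of 8.92 µM, 0.89% DMSO final; schedule: 45 min + 60 min at 25 °C; measured by: FP readout, ex 525 nm / em 598 nm; evaluation: % inhibition of FP-Rh probe binding versus controls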
# PRMT1 FP inh = PRMT1 methyltransferase inhibitors, primary screen, biochemical, fluorescence polarization | Protein arginine N-methyltransferase 1 (Homo sapiens), Q99873 | recombinant PRMT1, activity-based probe fluorescence polarization | inhibition, % at 2.79 µM | hit rate 1.3% among 370,000 | AID 652257, 2013;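 active means inhibition above about 21% made by adding two undisclosed values, limit read from the data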
# Target sequence (Q99873 whole entry, looked up): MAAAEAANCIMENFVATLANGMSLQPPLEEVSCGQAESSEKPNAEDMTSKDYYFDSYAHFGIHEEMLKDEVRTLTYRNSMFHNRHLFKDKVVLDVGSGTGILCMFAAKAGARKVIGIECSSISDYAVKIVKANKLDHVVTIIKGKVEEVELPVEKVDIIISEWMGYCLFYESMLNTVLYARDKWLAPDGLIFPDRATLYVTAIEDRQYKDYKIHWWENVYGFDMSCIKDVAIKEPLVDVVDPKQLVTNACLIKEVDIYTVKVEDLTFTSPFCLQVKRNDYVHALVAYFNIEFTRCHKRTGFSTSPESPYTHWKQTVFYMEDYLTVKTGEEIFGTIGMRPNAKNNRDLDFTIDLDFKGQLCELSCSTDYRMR
# TCR CD3 inh = inhibitors of human TCR-CD3 interaction, primary screen, biochemical, fluorescence, TAMRA-labeled TCR probe; inhibition, % at 9.4 µM; hit rate 0.37% among 360,000; AID 651800, 2012; in the data active means inhibition above about 19%;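 further: recombinant mutant TCR 2C K166C tagged with TAMRA read by polarization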
# PRMT1 inh conf = PRMT1 methyltransferase inhibitors, confirmation, biochemical, fluorescence polarization, triplicate | hit rate 42% among 3,300 | shares compounds with PRMT1 FP inh | recombinant His-PRMT1, activity-based probe fluorescence polarization | inhibition, % at 2.79 µM;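 active means mean inhibition across replicates above the hit cutoff derived for the earlier primary screen, cut at about 22% in these data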
# ABHD4 confirm = ABHD4 inhibitors, retest, confirmation, biochemical, fluorescence polarization, mouse | shares compounds with ABHD4 inh | purified mABHD4, FP-Rh probe fluorescence polarization | inhibition, % at 8.92 µM | hit rate 55% among 1,800;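 active means mean inhibition across replicates above the hit cutoff set in the primary screen, cut at about 30% in these data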
# SIAE confirm = human SIAE inhibitors, retest, confirmation, biochemical, fluorescence polarization, FP-Rh probe, triplicate. shares compounds with SIAE primary. SIAE FP-Rh activity-based probe. inhibition, % at 9.66 µM. hit rate 13% among 2,300. AID 1117263, 2014;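 active means mean inhibition of the replicates above the hit cutoff set in the primary screen, cut at about 17% in these data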;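 further: inhibitors lower polarization as more probe stays unbound to SIAE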
# Numbers stand for hits; n = inactive; x = not tested or not shown. Most compounds without a hit are left out; they make up all but 2.6% or so of the library.
SMILES,SIAE primary,HTRA1 inhibitor,ABHD4 inh,PRMT1 FP inh,TCR CD3 inh,ABHD4 confirm,others
O=c1[nH]c(=O)n(CCC2=CCCCC2)c(O)c1/C=N/Nc1cccc2ccccc12,n,n,33,n,n,n,
O=c1[nH]c(=S)n(-c2ccc(Cl)cc2)c(O)c1C=Nc1ccc(N2CCOCC2)cc1,n,n,40.1,n,n,n,
O=C1CC2OCC=C3CN4CCC56c7ccccc7N1C5C2C3CC46O (configuration not stated),n,x,n,n,n,x,
O=C(NCC1=C(c2cccc3ccccc23)C[C@@H]2CC[C@H]1N2Cc1ccco1)c1cccs1,n,n,n,n,n,x,
CCOC(=O)c1cc(C)sc1/N=C/C1C(=O)NC(=S)NC1=O,n,n,n,86,n,x,PRMT1 inh conf=n
Cn1cc(P(=S)(c2ccccc2)c2ccccc2)c2ccccc21,n,x,n,n,x,x,
O=C1C2CC=CCC2C(=O)N1SC(Cl)(Cl)Cl (configuration not stated),n,x,n,75,n,x,PRMT1 inh conf=87
COc1ccc2c3c([nH]c2c1)C(C)=NCC3,n,n,n,n,n,x,
CN1C(=O)C(=Cc2ccccc2OS(=O)(=O)c2ccccc2)C(=O)N(C)C1=O,n,n,n,33.9,n,x,PRMT1 inh conf=n
N/C(=N\N=C/c1ccc(-c2ccc(O)c(C(=O)O)c2)o1)N[N+](=O)[O-],n,n,35,33,n,42,
Cc1nn(C2CCOC(C)(C)C2)c2c1C(c1ccc(OC(C)C)cc1)SCC(=O)N2 (configuration not stated),n,n,n,27.7,n,x,PRMT1 inh conf=40.7
c1cnc(N2CCNCC2)nc1,n,n,n,n,n,x,
COc1cc(N2CCOCC2)ccc1/C=C1\C(=O)NC(=O)N(C2CCCCC2)C1=O,n,n,n,26,n,x,PRMT1 inh conf=n
NS(=O)(=O)c1ccc(-c2ccc(C=C3C(=O)NC(=O)NC3=O)o2)cc1,n,n,n,n,n,x,
S=P(NCCSCc1ccccc1)(N1CC1)N1CC1,n,n,n,29,n,x,PRMT1 inh conf=n
Cc1ccc(N2C(=O)NC(=O)/C(=C\c3cn(CC(=O)O)c4ccccc34)C2=O)cc1,n,n,n,n,n,x,
S=C(NCCc1ccccc1)N1Cc2cc(N3CCCCC3)ccc2-n2nncc2C1,n,x,n,n,n,x,
Nc1c(Br)cc2c3c(cccc13)-c1ccccc1-2,n,x,55.2,n,n,57.4,
O=[As](O)(O)c1ccc(N=Nc2ccc(O)cc2)cc1,n,n,n,n,n,x,
N#Cc1c(/N=C/C2C(=O)NC(=S)NC2=O)sc2c1CCCC2,n,n,n,26,n,x,PRMT1 inh conf=n
CN(C)c1nc(-c2ccccc2)[n+](C)s1,n,n,n,34.0,n,x,PRMT1 inh conf=21.6
CCCOP(=O)(OCCC)C(NC(=O)c1cc(OC)c(OC)c(OC)c1)c1ccccc1 (configuration not stated),17.2,n,n,n,n,x,SIAE confirm=n
O=C(NC1CCCCC1)Oc1cc2oc(=O)sc2cc1Cl,n,n,30.5,85.5,n,n,
CC1C(=O)CC2(C(C)C)CC12 (configuration not stated),n,x,n,n,n,x,
C[C@]12CCC(=O)C=C1CC[C@@H]1[C@@H]2CC[C@@]2(C)[C@H]1CC[C@]2(C)O,n,n,n,n,n,x,
SMILES,SIAE primary,HTRA1 inhibitor,ABHD4 inh,PRMT1 FP inh,TCR CD3 inh,ABHD4 confirm,others
O=C(N/N=C/c1c(O)n(Cc2ccc(F)cc2)c(=S)[nH]c1=O)c1ccncc1,n,n,32,n,n,37,
NS(=O)(=O)c1ccc(-c2ccc(C=C3C(=O)NC(=S)NC3=O)o2)cc1,n,x,n,47,n,x,PRMT1 inh conf=68
CCC1([N+](=O)[O-])COP(N)(=O)OC1 (configuration not stated),n,n,n,n,n,x,
C=CCn1c(O)c(C(CC)=Nc2ccc(N(C)C)cc2)c(=O)[nH]c1=O,n,x,43,33,n,n,
CC(=O)N1CCN(c2ccc(N=Cc3c(O)n(-c4ccc(Cl)cc4)c(=O)[nH]c3=O)cc2)CC1,n,n,42,n,n,n,
CCC(c1nnnn1C1CCCCC1)N1CCC2(CC1)C(=O)NCN2c1ccccc1 (configuration not stated),n,x,n,n,n,x,
Cc1cccc(N2C(=O)NC(=O)/C(=C\c3cc(C)n(-c4sc5c(c4C#N)CCCC5)c3C)C2=O)c1C,n,n,n,n,n,x,
O=S(=O)(c1ccc2ccccc2c1)N1Cc2cc(Br)ccc2-n2nncc2C1,n,x,n,n,n,x,
COc1c(O)cc2c(c1OC)-c1ccc(SC)c(=O)cc1C(NC(C)=O)CC2 (configuration not stated),n,n,n,n,n,x,
COc1cc(O)c2c(c1)/C=C/C[C@H](O)[C@H](O)[C@@H](O)/C=C/C[C@H](C)OC2=O,n,x,n,n,x,x,
O=c1[nH]c(=O)n(C2CCCCC2)c(O)c1C=Nc1ccc(N2CCOCC2)cc1,n,n,n,n,n,x,
COCCNC(=O)c1c(N)n(Cc2ccco2)c2nc3ccccc3nc12,n,n,n,n,n,x,
COC(=O)[C@@H]1N=C(c2ccc(OC)cc2)O[C@]12C(=O)N(C)c1ccc(Cl)cc12,n,x,n,n,n,x,
CN1C(=O)C(=Cc2ccccc2OCc2ccc(C(=O)O)cc2)C(=O)N(C)C1=O,n,n,n,n,n,x,
O=C(NCCN1CCC2(CC1)C(=O)NCN2c1ccccc1)c1cccc(F)c1,n,x,n,n,n,x,
CCN(CC)c1ccc(N=Cc2c(O)n(-c3ccc(Cl)cc3)c(=O)[nH]c2=O)cc1,n,n,n,n,n,x,
Cc1[nH]c2ccc(OC(F)(F)F)cc2c1CCNCc1ccc(Cl)cc1,n,n,41.9,n,n,31.1,
CNC(=O)Oc1cccc(-c2cn3cc(OC(=O)NC)ccc3n2)c1,17,n,40,n,n,n,SIAE confirm=n
Cc1cc(N2CCNC[C@H]2C)ccc1N1CCN[C@@H](C)C1,n,x,n,n,n,x,
CCN1C(=O)C(=C/C=C/c2ccco2)C(=O)N(CC)C1=S,n,n,n,27.0,n,x,PRMT1 inh conf=33.8
